This data set in a line: Toxicity liver stage against HepG2, at 10uM. It counts as cell-based. Also on record: test concentration 10 uM, cell line HepG2-A16-CD81EGFP. Particulars: human, HepG2-A16-CD81EGFP cells; read-out: INHIBITION
Summed up: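 Uninfected HepG2-A16-CD81EGFP cells, 3 × 10^3 per well, 1536-well, plated on prespotted compound at 10 μM final, parasite-free screening media added to match infected plates; puromycin 10 μM positive, DMSO 0.5% negative; run in parallel with 48 h PbLuc assay at 37 °C, 5% CO2; viability by CellTiter-Glo luminescence, normalized to controls.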
On to `O=C(NCC1CCCO1)C1CCN(Cc2nc(C3CC3)no2)CC1` (stereo unspecified), for which the cytotoxicity at 10 µM was 1.11%.
Under `c1ccc(CCCN2CC[C@H](c3nnc(-c4ccccc4)o3)C2)cc1` stands 4.77%; under `CC(=O)c1cc2ncc(C(=O)NC3CC3)cc2[nH]1`, -0.0253%.
As to `CCOCCCNC(=O)c1cn(C(C)(C)C)c2ncccc12`, the cytotoxicity at 10 µM was 2.05%.
As to `c1ccc2c(c1)CCN2c1nc(N2CCOCC2)c2nn[nH]c2n1`, the cytotoxicity at 10 µM was -3.29%.
Turning to `O=S(=O)(Nc1cnc(N2CCCC2)nc1)c1ccc(OC(F)(F)F)cc1`, the cytotoxicity at 10 µM came to 2.41%.
In the case of `O=S(=O)(NCCn1ccc(-c2ccccn2)n1)C1CCCCC1`, the cytotoxicity at 10 µM was found to be 8.63%.
Turning to `CNC(=O)[C@@]12CCC3(CCN(S(C)(=O)=O)CC3)[C@@H]1CN(C(C)=O)C2`, the cytotoxicity at 10 µM is -2.07%.
The same measure for `Cc1ccc(N2CC[C@H]3OCC[C@@]3(C(=O)N3CCCC3)C2)nn1`: 2.46%; for `O=C(c1ccoc1)N1CCC2(C1)CN(c1ncccn1)C2`: -5.55%; for `CCn1c(SCC(=O)N2CCCC2)nc2cc(C)[nH]c2c1=O`: 7.44%.
Consider `CC(C)CCn1[nH]c(CNc2ccc(Cl)cc2)nc1=O`, for which the cytotoxicity at 10 µM stood at 1.33%.
Regarding `COc1ccc(-c2ccnc3nc(N4CCCC4)[nH]c(=O)c23)cc1OC`, the cytotoxicity at 10 µM turned out to be 9.29%.
On to `O=C1CSC(c2ccncc2)c2c[nH]nc2N1` (stereo unspecified), for which the cytotoxicity at 10 µM was 13%.
For `Fc1cccc(CN2CCC[C@@H](Cn3nnc(-c4ccccn4)n3)C2)c1`, the cytotoxicity at 10 µM was determined as 3.33%.
The same measure for `COCCOCC(=O)N1C[C@@H]2CC[C@H](Oc3ccccc3Cl)[C@@H]2C1`: -10.9%; for `CC1c2ccc(F)cc2CCN1C(=O)c1nc(=O)[nH][nH]1` (stereo unspecified): 15.6%.
On to `CNS(=O)(=O)CCCNC(C)(C)c1nc(C)cs1`, for which the cytotoxicity at 10 µM turned out to be 11.1%.
For the compound `Cc1ccc(F)c2c1N(C(=O)c1ccc(S(C)(=O)=O)cc1)CCC2`, the cytotoxicity at 10 µM is 2.97%.
On to `CC(Cn1cncn1)NC(=O)NCC(C)(C)Cc1ccccc1` (stereo unspecified), for which the cytotoxicity at 10 µM was found to be 17%.
In the case of `Cc1cc(Nc2ccc3c(c2)CC(=O)N3)nc(C2CC2)n1`, the cytotoxicity at 10 µM stood at 0.658%.
Regarding `CN(Cc1ccc(Br)o1)C(=O)Nc1cccnc1`, the cytotoxicity at 10 µM was -7.91%.
Turning to `CCn1cc(C#N)c(=O)c2cc(Br)ccc21`, the cytotoxicity at 10 µM was determined as 1.35%.
Take `Cc1cc(C2CCCN2C(=O)NCc2cccnc2N(C)C)on1` (stereo unspecified): the cytotoxicity at 10 µM was -8.1%.
In the case of `O=C(NCc1ccccc1CN1CCC(O)CC1)Nc1ccccc1`, the cytotoxicity at 10 µM worked out at 7.77%.
Regarding `NC(=O)C1CCN(CCc2ccc(NCc3cscn3)cc2)CC1`, the cytotoxicity at 10 µM is 3.69%.
For the compound `O=C(NCCn1cccc1)C1CCCOC1` (stereo unspecified), the cytotoxicity at 10 µM was determined as 3.03%.
In the case of `Cc1cc(C)cc(CN2CCCC2c2noc(C)n2)c1` (stereo unspecified), the cytotoxicity at 10 µM was determined as 9.86%.
With `OC1CCN(c2cnnc3ccccc23)CC1`, the cytotoxicity at 10 µM is -0.561%.
With `CS(=O)(=O)c1ccc(NC(=O)CSC(F)(F)F)cn1`, the cytotoxicity at 10 µM was found to be 8.28%.
As to `Cc1noc(C)c1CNC(=O)C(C)Oc1ccccc1F` (stereo unspecified), the cytotoxicity at 10 µM stood at 3%.
On to `CC(c1ccccc1Cl)N1CCN(C(=O)c2ccc(=O)[nH]c2)CC1` (stereo unspecified), for which the cytotoxicity at 10 µM is -7.85%.
As for `Cc1cc(CN(C)C(=O)CN2CCCC2=O)no1`, the cytotoxicity at 10 µM was 3.05%.
Take `CC(C)N(CC1CCCN(Cc2ccon2)C1)C(=O)OC(C)(C)C` (stereo unspecified): the cytotoxicity at 10 µM amounted to 7.09%.
Under `CC(C)CCN1CCN(Cc2nc(C3CC3)no2)CC1` stands -8.77%.
Take `COc1ccc(C(=O)N2CCC(Oc3cccc(C)c3)(C(=O)O)CC2)o1`: the cytotoxicity at 10 µM worked out at 9.24%.
In the case of `Cc1cc(C)c2c(N3CCN(CCN4CCOCC4)CC3)ncnc2n1`, the cytotoxicity at 10 µM stood at 3.04%.
Consider `COCCN(C)C(C(=O)O)c1ccc2ccccc2c1` (stereo unspecified), for which the cytotoxicity at 10 µM amounted to 3.54%.
`CCSCCNc1cc(C)nc2c(C)c(C)nn12`: the cytotoxicity at 10 µM turned out to be 5.88%.
As to `COCC(=O)NCc1cc2n(n1)CCCN(CCCC1CCCC1)C2`, the cytotoxicity at 10 µM was -5.01%.
The same measure for `CO[C@H]1CN(C(C)C)C[C@@H]1NC(=O)Nc1ccc(C(F)(F)F)cc1`: 2.05%; for `O=C(CCc1cc2n(n1)CCCNC2)NCCCSC1CCCCC1`: -5.52%; for `CNc1ccnc(N2C[C@@H](C)[C@](O)(C3CC3)C2)n1`: -13.1%.
For the compound `Cc1cccc(C)c1OC1CN(Cc2cnc(N3CCOCC3)nc2)C1`, the cytotoxicity at 10 µM came out at 3.47%.
Turning to `COCCn1ccnc1C1CCCN(C(=O)c2cc(F)cc(F)c2)C1` (stereo unspecified), the cytotoxicity at 10 µM was found to be 8.86%.
For the compound `O=C(O)[C@]12CN(CC3CCC3)C[C@H]1CN(c1cnccn1)C2`, the cytotoxicity at 10 µM is 8.16%.
As to `O=C(NCC(O)c1ccc(F)cc1)C1CCN(C2CCCCC2)CC1` (stereo unspecified), the cytotoxicity at 10 µM stood at 5.67%.
Take `Cn1ccnc1-c1nccn1-c1cccc(CN2CCCC2)c1`: the cytotoxicity at 10 µM is -2.36%.
The same measure for `Cc1nc(O)cc(C2CCCN(C(=O)c3cccc(N(C)C)c3)C2)n1` (stereo unspecified): -6.47%.
Take `Cc1nc(O)cc(CCNC(=O)c2ccc(CN3CCCCC3)cc2)n1`: the cytotoxicity at 10 µM was found to be 8.61%.
As for `Cc1noc(CC2CCN(Cc3ccc(CCC(C)(C)O)cc3)CC2)n1`, the cytotoxicity at 10 µM was -2.18%.
On to `Cn1cc(CN2CCC(CCC(=O)NCc3ccc(F)cc3)CC2)cn1`, for which the cytotoxicity at 10 µM was -19.5%.
Take `Cc1n[nH]c(C)c1CCCN(C)Cc1c[nH]nc1-c1ccc(F)cc1`: the cytotoxicity at 10 µM worked out at 3.45%.
As to `CN(C)S(=O)(=O)c1ccc(CNC(=O)c2cn3c(n2)CNCC3)cc1`, the cytotoxicity at 10 µM is 16.9%.
Turning to `O=C(CCn1cnnn1)N1CCCC(CO)(CCc2ccccc2)C1` (stereo unspecified), the cytotoxicity at 10 µM was found to be 5.26%.
For the compound `CCC(C)N(Cc1cccnc1)C(=O)c1ncccc1O` (stereo unspecified), the cytotoxicity at 10 µM is 14.9%.
With `CN(C)CCCn1ccc(-c2cccc(-c3cncnc3)c2)n1`, the cytotoxicity at 10 µM was found to be 2.51%.
Under `O=C1CN(CC[C@@H](O)c2ccccc2)CCN1c1ccccc1Cl` stands 1.29%; under `CCC(CO)N(Cc1ccccn1)C(=O)c1cccc(C#N)c1` (stereo unspecified), -3.67%.
In the case of `NC(=O)C1CCCN(Cc2ccc(C(=O)Nc3cnns3)cc2)C1` (stereo unspecified), the cytotoxicity at 10 µM amounted to 13.7%.
Take `O=C(NCCc1cnccn1)c1ccc(S(=O)(=O)NC2CCC2)cc1`: the cytotoxicity at 10 µM worked out at 7.63%.
For `CCc1cc(CN(C)Cc2nc(-c3ccc(OC)cc3F)oc2C)on1`, the cytotoxicity at 10 µM was -3.4%.
With `Cc1[nH]ccc1C(=O)N1CCCC(c2nccn2Cc2cscn2)C1` (stereo unspecified), the cytotoxicity at 10 µM is -17.5%.
As for `CCn1ccnc1CN(C)C1CCCN(CCc2ccccc2)C1` (stereo unspecified), the cytotoxicity at 10 µM is -8.63%.
In the case of `COc1ccc(-n2ccc(C(=O)NCCN3CCCCC3)n2)cc1`, the cytotoxicity at 10 µM is -2.87%.
In the case of `COc1c(CNCC(O)c2ccccc2F)c(C(C)C)nn1C` (stereo unspecified), the cytotoxicity at 10 µM is -8.91%.
As for `Cc1ccc(C(O)CNC(=O)NCc2c(C)cc(C)[nH]c2=O)cc1` (stereo unspecified), the cytotoxicity at 10 µM is -3.9%.
As for `CC(C)(C)c1n[nH]c(C2CN(C(=O)C3=COCCC3)CCO2)n1` (stereo unspecified), the cytotoxicity at 10 µM was -5.74%.
As to `O=C(NCCN1CCCS1(=O)=O)c1scnc1Cl`, the cytotoxicity at 10 µM was -3.67%.
Regarding `Cn1cc(-c2nc(C(=O)N3CCCC3Cn3cccn3)cs2)cn1` (stereo unspecified), the cytotoxicity at 10 µM is -9.25%.
In the case of `CCCc1n[nH]c(C2CN(C(=O)c3ccc(C)[nH]c3=O)CCO2)n1` (stereo unspecified), the cytotoxicity at 10 µM was 0.238%.
`CCOc1ccccc1C1=CCN(C(=O)C2CCN(C)C(=O)C2)CC1` (stereo unspecified): the cytotoxicity at 10 µM was found to be 2.58%.
For `Cc1ccccc1C1(CNC(=O)NC(C)c2nncn2C)CC1` (stereo unspecified), the cytotoxicity at 10 µM was -5.59%.
The same measure for `CCN1CCN(CCCNC(=O)NC(C)c2nncn2C)CC1` (stereo unspecified): -12.8%; for `c1ccc(-c2ccc(CN3CCOC(Cn4cncn4)C3)cc2)cc1` (stereo unspecified): 9.96%; for `Cc1cnn(CC2CN(Cc3ccc(-n4cccn4)cc3)CCO2)c1` (stereo unspecified): -0.674%.
As for `CC(C)n1ccnc1CN1CCCN(C(=O)CN(C)C2CC2)CC1`, the cytotoxicity at 10 µM was -3.96%.
`COc1cc(CNCc2ccnc(N3CCOCC3)c2)cc(Cl)c1OC`: the cytotoxicity at 10 µM was -8.7%.
Turning to `Cc1c(F)cc(C(=O)O)cc1S(=O)(=O)Nc1ccc2c(c1)OCCO2`, the cytotoxicity at 10 µM was -1.45%.
`c1ncn(CC2CCCN2Cc2cn3ccsc3n2)n1` (stereo unspecified): the cytotoxicity at 10 µM was -10.1%.
The same measure for `Cc1cc(C(C)C(=O)N2CCCN(Cc3cscn3)CC2)c(C)o1` (stereo unspecified): -1.58%; for `COc1ccc(-c2noc(CN3CCc4cncnc4C3)n2)cc1`: -0.215%; for `CC(C)c1ncc2c(n1)CN(Cc1ccc(C(N)=O)cc1)CC2`: -14.2%.
As for `CCCn1nc2c(cc1=O)CN(CC(=O)Nc1ccncc1)CC2`, the cytotoxicity at 10 µM was -17.8%.
For `CCc1ccsc1C(=O)N1CCN(C(=O)CC(F)(F)F)CC1`, the cytotoxicity at 10 µM was -9.88%.
Under `COc1cc(CN[C@@H]2COC[C@H]2Cc2cc(C)no2)cc(OC)c1` stands 0.975%.
Turning to `Cn1nc(C2CCCN(Cc3cc(F)ccc3F)C2)c2nccnc21` (stereo unspecified), the cytotoxicity at 10 µM was -12.9%.
`Cc1ccc(CNC2CCc3[nH]c(=O)ccc3C2)cc1C` (stereo unspecified): the cytotoxicity at 10 µM turned out to be 0.354%.
With `Cn1nnc2c1CCN(CC1CC1)C2COCc1ccccc1` (stereo unspecified), the cytotoxicity at 10 µM worked out at 6.74%.
For `Cc1ccc(N2CC[C@H]3C[C@H](C(=O)NCc4ccco4)O[C@@H]3C2)cc1`, the cytotoxicity at 10 µM turned out to be 8.8%.
For `c1cnc(NC[C@H]2OC[C@@H]3CCN(Cc4cccnc4)C[C@@H]32)nc1`, the cytotoxicity at 10 µM is -3.12%.
Consider `O=C(c1ccsc1)N1CCc2c(COCC3CC3)cncc2C1`, for which the cytotoxicity at 10 µM stood at 1.65%.
On to `O=C(N1CCCO1)[C@@]12CCO[C@@H]1CCN(Cc1cccs1)C2`, for which the cytotoxicity at 10 µM is -6.36%.
The same measure for `Cc1noc2nc(C3CCN(CC4=CCCOC4)CC3)cc(C(F)F)c12`: 0.307%.
As to `Cc1cccc(CN2C[C@@H]3COC[C@]3(CNC(=O)c3ccsc3)C2)n1`, the cytotoxicity at 10 µM is -1.85%.
On to `CN1CC(=O)N(c2cnn(C)c2)CC12CCN(Cc1cccnc1)C2` (stereo unspecified), for which the cytotoxicity at 10 µM was -1.69%.

The record behind these values is ChEMBL document CHEMBL4513216, “Probing the Open Global Health Chemical Diversity Library for Multistage-Active Starting Points for Next-Generation Antimalarials” (ACS Infect Dis, 2020).
